Reference: ChEMBL document CHEMBL1250442, “Inhibiting gene expression at transcription start sites in chromosomal DNA with antigene RNAs” (Nat Chem Biol, 2005)
Activity calls are given as the source filed them.

What was measured:
T47D [1] = experiment: Inhibition of PR-A mRNA gene expression in human T47D cells at 100 nM by syber green assay; format: functional
Procedure, shortened: (§1)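 T47D cells plated at 80,000/well without antibiotics two days before Oligofectamine transfection with agRNA duplex (25 or 100 nM final); medium changed at 24 h, harvest day 5 unless stated otherwise. TRIzol total RNA; PR mRNA by real-time PCR with SYBR Green: 50 °C 2 min, 95 °C 10 min, 40 cycles 95 °C 15 s/60 °C 1 min.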

T47D [2] = experiment: Inhibition of PR-A gene expression in human T47D cells at 25 nM by syber green assay in presence of 10 nM estradiol; format: functional, cell-based
T47D [3] = experiment: Inhibition of major vault protein expression in human T47D cells at 100 nM by syber green assay; format: functional, cell-based
T47D [4] = experiment: Inhibition of PR-B mRNA gene expression in human T47D cells at 100 nM by syber green assay; format: functional
Procedure, shortened: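 T47D cells in RPMI-1640 with 10% FBS, NEAA, insulin, 37 °C, 5% CO2. Plated two days before transfection without antibiotics. Oligofectamine-mediated duplex RNA transfection at 100 nM final, medium changed at 24 h, harvest five days post-transfection. Total RNA extracted with TRIzol. hPR mRNA quantified by SYBR Green qPCR: 50 °C 2 min, 95 °C 10 min, then 40 cycles of 95 °C 15 s / 60 °C 1 min.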

T47D [5] = experiment: Inhibition of PR-B gene expression in human T47D cells at 25 nM by syber green assay in presence of 10 nM estradiol; format: functional, cell-based
T47D [6] = experiment: Effect of DNA methylation at (+295) CpG site near PR-B transcription start site (-13) in human T47D cells by sodium bisulfite sequencing analysis; format: functional, cell-based
Procedure, shortened: (§2)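 T47D cells grown in RPMI-1640 with 10% FBS, 0.5% NEAA, insulin and P/S at 37 °C, 5% CO2. They were plated at 80,000 cells/well 2 days before lipid transfection with 25 nM or 100 nM duplex, with medium changed at 24 h. Cells were harvested 5 days post-transfection. 100 ng bisulfite-treated DNA was PCR-amplified, and products were TA-cloned. 5–15 colonies per plate were sequenced.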

T47D [7] = experiment: Effect of DNA methylation at (-112) CpG site near PR-B transcription start site (-13) in human T47D cells by sodium bisulfite sequencing analysis; format: functional, cell-based
Procedure, shortened: (§3)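 T47D cells (RPMI-1640, 10% FBS, NEAA, insulin; 37 °C, 5% CO2) transfected with agRNA duplexes via Oligofectamine, medium changed at 24 h. Genomic DNA bisulphite-treated, regions around AR and hPR-B start sites PCR-amplified (HotStarTaq, 100 ng treated DNA), gel-purified, TOPO TA cloned; 5–15 colonies per plate miniprepped and sequenced.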

T47D [8] = experiment: Inhibition of PR-A gene expression in human T47D cells at 25 nM by syber green assay; format: functional; procedure, shortened: as §1
T47D [9] = experiment: Effect of DNA methylation at (+162) CpG site near PR-B transcription start site (-13) in human T47D cells by sodium bisulfite sequencing analysis; format: functional, cell-based; procedure, shortened: as §2
T47D [10] = experiment: Effect of DNA methylation at (+362) CpG site near PR-B transcription start site (-13) in human T47D cells by sodium bisulfite sequencing analysis; format: functional, cell-based; procedure, shortened: as §2
T47D [11] = experiment: Effect of DNA methylation at (+112) CpG site near PR-B transcription start site (-13) in human T47D cells by sodium bisulfite sequencing analysis; format: functional, cell-based; procedure, shortened: as §2
T47D [12] = experiment: Effect of DNA methylation at (+356) CpG site near PR-B transcription start site (-13) in human T47D cells by sodium bisulfite sequencing analysis; format: functional, cell-based; procedure, shortened: as §2
T47D [13] = experiment: Effect of DNA methylation at (+125) CpG site near PR-B transcription start site (-13) in human T47D cells by sodium bisulfite sequencing analysis; format: functional, cell-based; procedure, shortened: as §2
T47D [14] = experiment: Effect of DNA methylation at (+337) CpG site near PR-B transcription start site (-13) in human T47D cells by sodium bisulfite sequencing analysis; format: functional, cell-based; procedure, shortened: as §2
T47D [15] = experiment: Effect of DNA methylation at (-46) CpG site near PR-B transcription start site (-13) in human T47D cells by sodium bisulfite sequencing analysis; format: functional, cell-based; procedure, shortened: as §3
T47D [16] = experiment: Effect of DNA methylation at (+190) CpG site near PR-B transcription start site (-13) in human T47D cells by sodium bisulfite sequencing analysis; format: functional, cell-based; procedure, shortened: as §2
T47D [17] = experiment: Effect of DNA methylation at (+166) CpG site near PR-B transcription start site (-13) in human T47D cells by sodium bisulfite sequencing analysis; format: functional, cell-based; procedure, shortened: as §2
T47D [18] = experiment: Effect of DNA methylation at (+319) CpG site near PR-B transcription start site (-13) in human T47D cells by sodium bisulfite sequencing analysis; format: functional, cell-based; procedure, shortened: as §2
T47D [19] = experiment: Effect of DNA methylation at (-75) CpG site near PR-B transcription start site (-13) in human T47D cells by sodium bisulfite sequencing analysis; format: functional, cell-based; procedure, shortened: as §3
T47D [20] = experiment: Inhibition of PR-B gene expression in human T47D cells at 25 nM by syber green assay; format: functional; procedure, shortened: as §1
T47D [21] = experiment: Effect of DNA methylation at (+398) CpG site near PR-B transcription start site (-13) in human T47D cells by sodium bisulfite sequencing analysis; format: functional, cell-based; procedure, shortened: as §2
T47D [22] = experiment: Effect of DNA methylation at (+149) CpG site near PR-B transcription start site (-13) in human T47D cells by sodium bisulfite sequencing analysis; format: functional, cell-based; procedure, shortened: as §2
T47D [23] = experiment: Effect of DNA methylation at (+379) CpG site near PR-B transcription start site (-13) in human T47D cells by sodium bisulfite sequencing analysis; format: functional, cell-based; procedure, shortened: as §2
T47D [24] = experiment: Effect of DNA methylation at (+173) CpG site near PR-B transcription start site (-13) in human T47D cells by sodium bisulfite sequencing analysis; format: functional, cell-based; procedure, shortened: as §2
T47D [25] = experiment: Effect of DNA methylation at (+335) CpG site near PR-B transcription start site (-13) in human T47D cells by sodium bisulfite sequencing analysis; format: functional, cell-based; procedure, shortened: as §2
T47D [26] = experiment: Effect of DNA methylation at (+107) CpG site near PR-B transcription start site (-13) in human T47D cells by sodium bisulfite sequencing analysis; format: functional, cell-based; procedure, shortened: as §2
T47D [27] = experiment: Effect of DNA methylation at (+45) CpG site near PR-B transcription start site (-13) in human T47D cells by sodium bisulfite sequencing analysis; format: functional, cell-based; procedure, shortened: as §3
T47D [28] = experiment: Effect of DNA methylation at (+225) CpG site near PR-B transcription start site (-13) in human T47D cells by sodium bisulfite sequencing analysis; format: functional, cell-based; procedure, shortened: as §2
T47D [29] = experiment: Effect of DNA methylation at (+267) CpG site near PR-B transcription start site (-13) in human T47D cells by sodium bisulfite sequencing analysis; format: functional, cell-based; procedure, shortened: as §2
T47D [30] = experiment: Effect of DNA methylation at (+216) CpG site near PR-B transcription start site (-13) in human T47D cells by sodium bisulfite sequencing analysis; format: functional, cell-based; procedure, shortened: as §2
T47D [31] = experiment: Effect of DNA methylation at (-23) CpG site near PR-B transcription start site (-13) in human T47D cells by sodium bisulfite sequencing analysis; format: functional, cell-based; procedure, shortened: as §3
T47D [32] = experiment: Effect of DNA methylation at (+20) CpG site near PR-B transcription start site (-13) in human T47D cells by sodium bisulfite sequencing analysis; format: functional, cell-based; procedure, shortened: as §2
T47D [33] = experiment: Effect of DNA methylation at (+41) CpG site near PR-B transcription start site (-13) in human T47D cells by sodium bisulfite sequencing analysis; format: functional, cell-based; procedure, shortened: as §2
T47D [34] = experiment: Effect of DNA methylation at (+353) CpG site near PR-B transcription start site (-13) in human T47D cells by sodium bisulfite sequencing analysis; format: functional, cell-based; procedure, shortened: as §2

Cc1cn(CC(=O)N(CCNC(=O)CN(CCNC(=O)CN(CCNC(=O)CN(CCNC(=O)CN(CCNC(=O)CN(CCNC(=O)CN(CCNC(=O)CN(CCNC(=O)CN(CCNC(=O)CN(CCNC(=O)CN(CCNC(=O)CN(CCNC(=O)CN(CCNC(=O)CN(CCNC(=O)CN(CCNC(=O)CN(CCNC(=O)CN(CCNC(=O)CN(CCNC(=O)CN(CCNC(=O)CN(CCNC(=O)CN)C(=O)Cn2cnc3c(=O)[nH]c(N)nc32)C(=O)Cn2cnc3c(=O)[nH]c(N)nc32)C(=O)Cn2cnc3c(=O)[nH]c(N)nc32)C(=O)Cn2ccc(=O)[nH]c2=O)C(=O)Cn2cnc3c(=O)[nH]c(N)nc32)C(=O)Cn2cnc3c(N)ncnc32)C(=O)Cn2cnc3c(=O)[nH]c(N)nc32)C(=O)Cn2cnc3c(N)ncnc32)C(=O)Cn2cnc3c(=O)[nH]c(N)nc32)C(=O)Cn2ccc(=O)[nH]c2=O)C(=O)Cn2ccc(=O)[nH]c2=O)C(=O)Cn2ccc(N)nc2=O)C(=O)Cn2ccc(N)nc2=O)C(=O)Cn2ccc(N)nc2=O)C(=O)Cn2ccc(N)nc2=O)C(=O)Cn2cnc3c(N)ncnc32)C(=O)Cn2ccc(=O)[nH]c2=O)C(=O)Cn2ccc(N)nc2=O)C(=O)Cn2ccc(=O)[nH]c2=O)CC(=O)NCCN(CC(=O)NCC(=O)O)C(=O)Cn2cc(C)c(=O)[nH]c2=O)c(=O)[nH]c1=O
active: inhibition (T47D [2]) | inhibition (T47D [3]) | inhibition (T47D [5])
91%: inhibition at 0.1 µM (T47D [1]) | inhibition at 0.1 µM (T47D [4])

Cc1cn(CC(=O)N(CCNC(=O)CN(CCNC(=O)CN(CCNC(=O)CN(CCNC(=O)CN(CCNC(=O)CN(CCNC(=O)CN(CCNC(=O)CN(CCNC(=O)CN(CCNC(=O)CN(CCNC(=O)CN(CCNC(=O)CN(CCNC(=O)CN(CCNC(=O)CN(CCNC(=O)CN(CCNC(=O)CN(CCNC(=O)CN(CCNC(=O)CN(CCNC(=O)CN(CCNC(=O)CN(CCNC(=O)CN)C(=O)Cn2cnc3c(N)ncnc32)C(=O)Cn2cnc3c(N)ncnc32)C(=O)Cn2cnc3c(=O)[nH]c(N)nc32)C(=O)Cn2ccc(N)nc2=O)C(=O)Cn2ccc(=O)[nH]c2=O)C(=O)Cn2cnc3c(=O)[nH]c(N)nc32)C(=O)Cn2ccc(=O)[nH]c2=O)C(=O)Cn2ccc(N)nc2=O)C(=O)Cn2ccc(=O)[nH]c2=O)C(=O)Cn2cnc3c(=O)[nH]c(N)nc32)C(=O)Cn2cnc3c(=O)[nH]c(N)nc32)C(=O)Cn2ccc(N)nc2=O)C(=O)Cn2ccc(N)nc2=O)C(=O)Cn2cnc3c(N)ncnc32)C(=O)Cn2cnc3c(=O)[nH]c(N)nc32)C(=O)Cn2ccc(=O)[nH]c2=O)C(=O)Cn2ccc(N)nc2=O)C(=O)Cn2ccc(N)nc2=O)C(=O)Cn2cnc3c(N)ncnc32)CC(=O)NCCN(CC(=O)NCC(=O)O)C(=O)Cn2cc(C)c(=O)[nH]c2=O)c(=O)[nH]c1=O
inactive: Activity (T47D [6]) | Activity (T47D [7]) | Activity (T47D [9]) | Activity (T47D [10]) | Activity (T47D [11]) | Activity (T47D [12]) | Activity (T47D [13]) | Activity (T47D [14]) | Activity (T47D [15]) | Activity (T47D [16]) | Activity (T47D [17]) | Activity (T47D [18]) | Activity (T47D [19]) | Activity (T47D [21]) | Activity (T47D [22]) | Activity (T47D [23]) | Activity (T47D [24]) | Activity (T47D [25]) | Activity (T47D [26]) | Activity (T47D [27]) | Activity (T47D [28]) | Activity (T47D [29]) | Activity (T47D [30]) | Activity (T47D [31]) | Activity (T47D [32]) | Activity (T47D [33]) | Activity (T47D [34])
72%: inhibition at 0.025 µM (T47D [8])
100%: inhibition at 0.1 µM (T47D [1]) | inhibition at 0.1 µM (T47D [4])
active: inhibition (T47D [2]) | inhibition (T47D [5])
80%: inhibition at 0.025 µM (T47D [20])
